Beta2AR agonist: activates human beta-2 adrenergic receptor causing internalization; 340,000 compounds, 0.43% hits; Am2.2-beta2AR cells, FAP receptor internalization, flow cytometry; response, % (concentration not given with the values); P07550;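 active means response above a set limit, near 3 SD of response in nonfluorescent compounds, cut at about 42% in these data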
Target sequence (P07550 whole entry, looked up): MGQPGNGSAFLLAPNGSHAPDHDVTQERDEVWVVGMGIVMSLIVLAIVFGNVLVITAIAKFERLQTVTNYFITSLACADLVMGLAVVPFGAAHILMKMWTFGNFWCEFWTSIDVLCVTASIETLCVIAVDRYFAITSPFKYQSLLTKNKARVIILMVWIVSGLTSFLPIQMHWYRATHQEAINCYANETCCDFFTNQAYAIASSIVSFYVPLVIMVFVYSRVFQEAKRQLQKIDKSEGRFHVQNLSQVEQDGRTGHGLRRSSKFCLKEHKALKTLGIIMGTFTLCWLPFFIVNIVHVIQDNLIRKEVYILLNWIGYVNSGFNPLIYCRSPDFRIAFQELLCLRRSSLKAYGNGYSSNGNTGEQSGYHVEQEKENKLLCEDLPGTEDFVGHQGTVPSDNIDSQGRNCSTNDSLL
rCAG binder: r(CAG) repeat RNA binding. 370,000 compounds, 1.3% hits. TO-PRO-1 dye displacement fluorescence. inhibition, % at 3 µM. AID 651821;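 active means inhibition above the plate cutoff, the mean of all test compounds on that plate plus 3 SD, cut at about 35% in these data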;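 further: 0% = DMSO alone and 100% = 100 µM mitoxantrone as full dye displacement; higher means more dye released from RNA so lower well fluorescence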
Exocytosis inh: lytic granule exocytosis inhibition. 360,000 compounds, 0.66% hits. TALL-104 LAMP-1 surface exposure, flow cytometry; cells stimulated with thapsigargin and PMA. inhibition, % at 10 µM. AID 651702;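 active means inhibition above about 55%, limit read from the data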
T cell modulator: T cell immune modulators affecting CD8 T cell-vesicle binding. 2C CD8+ T cell-vesicle binding, flow cytometry; active compounds read low. response (vesicle binding), % at 7 µM. 330,000 compounds, 0.068% hits. AID 2052;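 active means response, share of CD8 T cells binding vesicles, and their 90th percentile fluorescence all below set limits, cut at about 80% in these data, passing the limit was not always enough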;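 further: values below 100% mean blocked vesicle binding to the CD8+ T cells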
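Assay system: 2C TCR transgenic mouse naive CD8+ T cells, MACS-purified | Read-out: CD8+ gate FL2 mean fluorescence as % of same-row positive control | Signal: High-throughput flow cytometry with anti-B7-1 and anti-CD8 staining | Timing: Binding step 1.5 h, 37 °C, antibody labelling 20 min, ice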
V-ATPase pHluor: regulators of yeast V-ATPase proton transport | S. cerevisiae, pHLuorin cytosolic pH fluorescence | AID 504577 | response, % at 10 µM | 350,000 compounds, 0.37% hits; in the data active means response mostly above about 7.3%, no sharp cut-off; inactive means mostly below about 5.4%; further: actives read high
MPTP inh: inhibitors of mitochondrial permeability transition pore; inhibition, % at 10 µM; isolated mouse mitochondria, Ca2+ swelling absorbance, 30 min; AID 602449; 360,000 compounds, 1.4% hits;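 active means inhibition of 50% or more, scaled per plate between neutral and stimulator controls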;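 further: 0% = DMSO wells given calcium and 100% = 1 mM EGTA wells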
Granule exo CP1: lytic granule exocytosis inhibition | shares compounds with Exocytosis inh | inhibition, % at 10 µM | 1,500 compounds, 11% hits | TALL-104 cells, LAMP-1 externalization, flow cytometry; stimulated with PMA plus thapsigargin; in the data active means inhibition above about 60%;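 further: 0% = stimulated vehicle wells and 100% = unstimulated wells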
The depositor's hits bear a star; i = inactive; x = no result given. This is a sample that favours compounds with a hit; in the whole collection about 3.8% have one here.

SMILES	Beta2AR agonist	rCAG binder	Exocytosis inh	T cell modulator	V-ATPase pHluor	MPTP inh	Granule exo CP1
Cc1ccc2nc3c(cc(C(=O)NCCc4ccccc4)c(=N)n3CCCN3CCOCC3)c(=O)n2c1	13.4	3.7	80.2*	467.4	1.1	0.1	-1.7
CCCCCCN1C[C@H](n2cc(-c3ccc(F)cc3)nn2)[C@@H](O)C[C@@H]1c1ccc(Cl)cc1	x	-0.8	58.5*	x	-1.3	3.0	35.0
Cc1nc(C)c(-c2csc(Nc3ccc(N)cc3)n2)s1	5.7	15.3	-6.3	236.3	2.2	0.1	x
Cc1nnc(N/N=C/c2ccc(-c3ccc(Br)cc3)o2)n1N	-8.7	5.7	0.8	317.2	0.1	-1.5	x
COC(=O)Cc1nnn2c1[C@@H](C)[C@@H](c1ccccc1Br)OC[C@H](C)C2	x	2.5	x	x	x	x	x
COc1ccc(CN2CCN(c3ncnc4scc(-c5ccc(F)cc5)c34)CC2)cc1	8.1	-9.9	60.5*	463.6	5.5	-0.4	0.8
CCOC(=O)c1nnc(-c2ccc(C)cc2)nc1Oc1ccccc1Cl	-7.1	2.5	67.3*	459.7	-1.0	-0.9	8.1
CC(NCc1cc(Br)ccc1OCC(N)=O)C12CC3CC(CC(C3)C1)C2 (configuration not stated)	6.4	-0.1	58.6*	192.8	1.1	-0.4	-3.7
CCOC(=O)N1CCN(CCC(=O)c2ccc(Br)cc2)CC1	-2.5	0.6	88.1*	196.7	3.0	1.5	7.7
Cc1cccc(N2C(=O)CC(Sc3nnc(C)s3)C2=O)c1 (configuration not stated)	-1.9	7.9	67.4*	216.5	2.7	6.2	-1.2
Oc1ccccc1N1CCN(c2ccc3ccccc3n2)CC1	-4.1	5.9	65.7*	325.8	-1.9	-1.0	-13.5
C#CCN1CC(N(C)CCOC(=O)c2cc(C)cc(C)c2)CS1(=O)=O (configuration not stated)	x	-2.4	x	x	x	x	x
O=C(CCc1ccccc1)N[C@H]1[C@@H](OC(=O)c2cnccn2)CCC[C@]12C(=O)N(Cc1ccccc1)c1ccccc12	x	4.9	x	x	x	x	x
Fc1cccc(Cc2c(-c3ccco3)nc3ccc(Br)cn23)c1	x	19.1	59.1*	x	x	-1.9	-1.1
Cc1ccc(Cn2nnc3c2-c2ccccc2S(=O)(=O)N(C2CC2)C3)cc1	x	-0.1	x	x	x	x	x
Cc1ccc(S(=O)(=O)N2CCC(=O)N(C(COCc3ccccc3)Cc3ccccc3)CC2)cc1 (configuration not stated)	-5.0	-0.9	89.8*	532.8	0.7	-0.4	-2.4
c1ccc(-c2nc(-c3ccncc3)no2)cc1	-0.7	0.7	-0.1	0.0	0.3	-1.4	x
COC(=O)C1CN(Cc2ccccc2)CCS(=O)(=O)N1Cc1cn(Cc2ccccc2)nn1 (configuration not stated)	x	-1.6	x	x	x	x	x
O=C(CN(Cc1ccco1)C(=O)c1ccccc1)Nc1ccc(Cl)c(Cl)c1	-1.3	2.2	0.4	i	1.4	41.1	x
CN1CCc2cccc3c2[C@H]1Cc1ccc(O)c(O)c1-3	10.2	13.3	83.6*	722.1	0.6	-0.2	6.2
CN(C(=O)c1cc(COc2ccc(F)cc2Cl)on1)C1CCCc2ccccc21 (configuration not stated)	0.3	0.4	57.4*	145.6	-1.1	3.9	2.0
CC(C)c1cc(CNC(=O)c2cc(COc3cncc(Cl)c3)on2)on1	-12.8	-4.4	-1.2	x	5.7	0.0	x
CN1CCN(c2ccc(Nc3ccnc4cc(Cl)ccc34)cc2)CC1	11.8	1.2	66.9*	228.7	2.1	3.2	-11.3
O=S1(=O)c2ccc(N3CCC[C@H]3CO)cc2OCCCN1C1CC1	x	3.6	x	x	x	x	x
COc1ccc(CNC(=O)NC2CCCCC2)cc1	-4.4	-2.1	-0.7	664.5	0.4	-0.5	x

Compound activity (PubChem)
